From PubChem BioAssay
The list is not random: actives were taken first. Their share in the collection is about 1.8%.
MBD2 inh: inhibitors of human MBD2 binding to methylated oligonucleotide; TR-FRET; inhibition, % at 4.4 µM; hit rate 0.31% among 370,000; AID 686964; in the data active = inhibition above about 13%
UHRF1 binding: blocks human UHRF1 binding to methylated DNA. Q96T88. UHRF1 binding to methylated oligo, TR-FRET. inhibition, % at 4.4 µM. hit rate 0.75% among 370,000. AID 687016; in the data active = inhibition above about 21%;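 also: UHRF1 SRA domain binding a hemimethylated CpG hairpin DNA probe; 0% = median of test compound wells and 100% = reference inhibitor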
TDP2 absorb: TDP2 (human) inhibition, absorbance primary screen. O95551. recombinant TDP2, T5PNP hydrolysis, p-nitrophenol absorbance 415 nm. hit rate 0.34% among 370,000. inhibition, % at 12.8 µM. AID 720702;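 active = inhibition above the mean of all tested compounds plus 3 SD, set per campaign, cut at about 25% in these data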;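 also: 0% = DMSO with enzyme and 100% = buffer with substrate but no TDP2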
Target sequence (O95551 whole entry, looked up): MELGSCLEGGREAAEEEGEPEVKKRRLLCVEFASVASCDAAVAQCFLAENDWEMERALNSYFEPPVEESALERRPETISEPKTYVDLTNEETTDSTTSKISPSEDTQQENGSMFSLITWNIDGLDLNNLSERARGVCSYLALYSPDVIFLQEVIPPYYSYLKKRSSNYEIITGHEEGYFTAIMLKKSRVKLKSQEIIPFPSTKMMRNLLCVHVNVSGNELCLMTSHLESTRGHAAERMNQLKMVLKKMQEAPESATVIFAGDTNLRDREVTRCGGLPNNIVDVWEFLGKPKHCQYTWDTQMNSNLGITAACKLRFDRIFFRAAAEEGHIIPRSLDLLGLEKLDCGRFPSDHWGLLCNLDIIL
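Read-out basis: percent inhibition. System: recombinant human TDP2. Buffer or medium: Mg2+-containing Tris-HCl buffer, pH 7.5. Repeats: single replicate. Timing: reaction 2 h, 37 °C. Benchmarks: high control without enzyme, low control DMSO plus TDP2. Probe or stimulus: 5 mM T5PNP. Doses: 12.8 µM only. Measured by: epi absorbance of p-nitrophenol freed from T5PNP by hydrolysis.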
NSD2 inh: blocks human histone methyltransferase NSD2 | O96028 | hit rate 0.54% among 310,000 | NSD2 peptide methylation, AlphaScreen, 120 min | inhibition, % at 12.5 µM; in the data active = inhibition above about 50%
CASP6 VEID inh: inhibitors of human caspase-6 | P55212 | purified caspase-6, Z-VEID-R110 cleavage fluorescence | inhibition, % at 12.5 µM | hit rate 0.53% among 350,000 | AID 686996;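 active = mean inhibition across replicates at least about 35%, with every replicate also reaching that limit, limit read from the data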;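 also: 0% = median of neutral control wells and 100% = no fluorescence left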
Target sequence (P55212 24-179 limits assumed): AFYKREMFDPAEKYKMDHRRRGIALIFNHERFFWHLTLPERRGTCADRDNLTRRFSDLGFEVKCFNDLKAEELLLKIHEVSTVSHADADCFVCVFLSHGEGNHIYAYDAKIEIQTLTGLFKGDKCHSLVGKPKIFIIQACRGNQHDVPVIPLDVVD
Target sequence (P55212 194-293 limits assumed): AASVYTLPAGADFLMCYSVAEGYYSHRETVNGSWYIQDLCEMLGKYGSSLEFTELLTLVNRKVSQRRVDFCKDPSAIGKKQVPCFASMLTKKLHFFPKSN
LEDGF integ inh: blocks HIV-1 LEDGF/p75-dependent DNA integration; hit rate 0.64% among 370,000; inhibition, % at 3.7 µM; TR-FRET IN-LEDGF/p75 DNA integration, Eu/Cy5; AID 743269;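 active = inhibition above the screen-wide mean plus 3 SD, cut at about 13% in these data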;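 also: signal is the Cy5 over europium emission ratio at 671 and 618 nm; 0% = plate median of compound wells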
IN multimer act: counter-screen for LEDGF/p75 integration inhibitors: HIV-1 integrase multimerization activators; shares compounds with LEDGF integ inh; TR-FRET HIV-1 integrase multimerization, biochemical; activation, % at 7.7 µM; hit rate 17% among 2,000; AID 1053131; in the data active = activation above about 8.9%
TRFRET interf: counter-screen for LEDGF/p75 integration inhibitors: TR-FRET optical interference; shares compounds with LEDGF integ inh; TR-FRET optical interference counterscreen, HIV-1 IN multimerization; inhibition, % at 7.7 µM; 2,000 tested, under 10 active; AID 1053135;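 active = inhibition above the mean over all tested compounds plus 3 SD, which no compound reached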;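 also: 0% = integrase with antibodies and DMSO and 100% = antibodies without integrase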
IN-LEDGF confirm: LEDGF/p75-dependent HIV-1 integration inhibition, confirmation; hit rate 36% among 2,000; TR-FRET LEDGF/p75-dependent HIV-1 integration, biochemical; inhibition, % at 3.7 µM; shares compounds with LEDGF integ inh; in the data active = inhibition above about 14%
Numbers without * were called inactive; / = not tested or not shown.

SMILES	MBD2 inh	UHRF1 binding	TDP2 absorb	NSD2 inh	CASP6 VEID inh	LEDGF integ inh	IN multimer act	TRFRET interf	IN-LEDGF confirm
CC(=O)c1ccc(-c2cnc3c(NC=O)cc(-c4cnn(C)c4)cn23)cc1	-11	-10	3	8	11	24*	-1	7	4
C[C@H](NC(=O)C[C@H]1C=C[C@H](NC(=O)Cc2ccccn2)[C@H](CO)O1)c1ccccc1	/	/	/	/	-1	/	/	/	/
CN(Cc1ccccc1)c1cc2c(c3c1ccn3C)C1CCC2C1 (stereo not drawn)	-2	-4	1	/	-2	52*	-1	3	-5
COc1ccccc1S(=O)(=O)N(C)C[C@H]1OCc2cnnn2CCCC(=O)N([C@@H](C)CO)C[C@@H]1C	-1	-2	11	/	-8	53*	0	0	-17
CC1CCN(C(=O)COC(=O)c2ccc(Br)o2)CC1	2	9	8	-10	-3	22*	1	-4	-4
C[C@H]1CN([C@@H](C)CO)C(=O)c2ccccc2-c2ccccc2CO[C@H]1CN(C)C(=O)CCC(F)(F)F	/	/	/	/	0	/	/	/	/
NS(=O)(=O)c1ccc(-c2ccc(C=NC3CCS(=O)(=O)C3)o2)cc1 (stereo not drawn)	-4	-4	1	7	/	-1	/	/	/
CC1C(=O)N(Cc2cn(Cc3ccco3)nn2)CCS(=O)(=O)N1Cc1ccc(-c2cccnc2)cc1 (stereo not drawn)	10	3	-7	/	31	17*	5	-24	13
CCCCCCSc1ccc(-c2nc3ccc(Cl)cn3c2NCCCC)cc1OC	4	-1	4	-2	0	-2	/	/	/
CC1C=CC=CCCC=CC=CC=CC=CC(OC2O[C@H](C)[C@@H](O)[C@H](N)[C@@H]2O)CC(O)C(C(=O)O)C(O)CC(=O)CC(O)C(O)CCC(O)CC(O)CC(O)CC(=O)OC(C)C(C)C1O (stereo partly drawn)	-4	4	-2	4	/	26*	0	-2	43*
Cc1ccn(CCC(=O)N2CCCC(N3CCN(c4ccccc4C)CC3)C2)n1 (stereo not drawn)	4	-1	3	4	1	58*	-1	4	0
ONC(=Nc1ccc(Cl)cc1)c1ccc(Cl)cc1	2	2	-3	0	/	4	/	/	/
O=C1C=CC(=O)c2c(O)c(CO)c(CO)c(O)c21	57*	87*	28*	/	99*	77*	32*	-162	80*
c1ccc(-n2c(-c3ccncc3)nnc2-c2ccco2)cc1	-6	2	9	2	/	67*	-2	11	-4
O=C(NCc1ccccc1)c1cc(-c2ccco2)on1	3	0	-3	25	4	16*	0	0	1
C/C=C/c1ccc2c(c1)O[C@H](CN(C)C(=O)c1ccccc1F)[C@@H](C)CN([C@@H](C)CO)S2(=O)=O	/	/	/	/	-3	/	/	/	/
Cc1ccc(NC(=O)C(=O)NCC2CCCO2)cc1C (stereo not drawn)	-1	-2	-2	-2	0	78*	0	1	-3
CCC(=O)N1[C@H](CO)[C@H](c2ccccc2-c2cccc(C)c2)[C@@H]1C#N	/	/	/	/	1	/	/	/	/
CCOc1ccc(NC(=O)CN(C)c2ccc(S(=O)(=O)N3CCOCC3)cn2)cc1OCC	-3	41*	4	-2	/	15*	1	-4	-2
Cc1ccc2c(c1)c(=O)c1c3n2CCN(C(=O)CCl)C3CC1 (stereo not drawn)	-9	-4	21	/	/	14*	15*	-54	49*
Cc1cccc(C)c1OCC(=O)N=Nc1c(O)[nH]c2ccc(Br)cc12	-5	2	-4	1	/	2	/	/	/
CN(C)/C=C/c1oc2ccc(O)cc2c1[N+](=O)[O-]	-16	-22	7	9	21	18*	19*	-96	7
NNc1ccc([N+](=O)[O-])c2[nH][nH]c(=O)c12	5	40*	5	/	94*	19*	35*	-176	44*
O=S(=O)(O)c1ccc(O)c2cc(Nc3ccccc3)ccc12	70*	92*	24	/	/	87*	66*	-236	77*
CCOC(=O)C(C(C)=O)c1c(Br)c(O)c(O)c2c(C(=O)c3ccc(C)cc3)coc12 (stereo not drawn)	-5	-1	-3	1	/	26*	-2	12	14*
SMILES	MBD2 inh	UHRF1 binding	TDP2 absorb	NSD2 inh	CASP6 VEID inh	LEDGF integ inh	IN multimer act	TRFRET interf	IN-LEDGF confirm
O=C(NCCc1ccncc1)[C@@H]1[C@@H](CO)[C@@H]2Cn3c(ccc(-c4ccncc4)c3=O)[C@@H]2N1C(=O)C1CC1	/	/	/	/	0	/	/	/	/
CCOC(=O)CCCCC(=O)c1[nH]c(=O)[nH]c1CN1CCOCC1	-4	-1	-2	14	-2	17*	0	-1	13
O=C(N1CCOCC1)N1CCCN(C(=O)N2CCOCC2)CC1	8	7	1	0	/	-4	/	/	/
O=C(N[C@@H]1CC[C@H](CCNC(=O)C2CCCC2)O[C@H]1CO)c1ccncc1	/	/	/	/	1	/	/	/	/
CNC(=O)C[C@H]1CC[C@@H]2[C@H](COC[C@H](O)CN2Cc2ccc(Cl)c(Cl)c2)O1	/	/	/	/	-2	/	/	/	/
COc1ccc(-c2cc(-c3ccc(O)cc3)nc(N)c2C#N)cc1	-3	0	-8	-7	-4	-2	/	/	/
CO[C@H]1O[C@H](CO)[C@@H](OC(=O)Nc2ccccc2)[C@H](OC(=O)Nc2ccc3c(c2)OCO3)[C@@H]1OC(=O)Nc1ccc2c(c1)OCO2	/	/	/	/	3	/	/	/	/
COc1ccccc1CNC(=O)C1CCN(S(=O)(=O)c2ccc3c(c2)CC(C)N3C(C)=O)CC1 (stereo not drawn)	-6	0	14	/	3	0	/	/	/
Cc1ccc(NC(=O)CN(C)C(=O)Cc2ccc(Cl)c(Cl)c2)cc1	1	0	-4	6	-4	-1	/	/	/
COc1ccc(/C=N/n2c(N)nc3ccccc32)cc1OC	7	9	-4	-1	/	24*	0	1	-7
CO[C@@H]1CN(C)C(=O)c2cc(NC(=O)C3CCCCC3)ccc2OC[C@@H](C)NC[C@@H]1C	/	/	/	/	-1	/	/	/	/
COc1ccc(CN(C)C[C@@H]2Oc3c(NC(=O)c4cc(C)nn4C)cccc3C(=O)N([C@@H](C)CO)C[C@H]2C)cc1	/	/	/	/	4	/	/	/	/
Fc1ccccc1N1CCN(C2CCCN(Cc3ccccc3C(F)(F)F)C2)CC1 (stereo not drawn)	-3	0	-23	4	-1	16*	0	0	2
C[C@H]1CN([C@@H](C)CO)C(=O)c2cc(NS(C)(=O)=O)ccc2O[C@H]1CN(C)C(=O)Nc1ccc2c(c1)OCO2	/	/	/	/	12	/	/	/	/
